Measurements: ChEMBL document CHEMBL2424622, “Development of amino-pyrimidine inhibitors of c-Jun N-terminal kinase (JNK): kinase profiling guided optimization of a 1,2,3-benzotriazole lead” (Bioorg Med Chem Lett, 2013)

How the values were obtained:
[1] = biological target: Fibroblast growth factor receptor 1 (Homo sapiens) (UniProt P11362); test: Competitive binding affinity to FGFR1 (unknown origin) at 10 uM in presence of ATP relative to control
Summary of the method: (§1)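 In vitro ATP-site competition binding assay, part of profiling against a diverse panel of 128 kinases. Each compound was tested at a single concentration of 10 µM. Kinome selectivity was summarized as S15 selectivity scores.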

[2] = biological target: Tyrosine-protein kinase Fes/Fps (Homo sapiens) (UniProt P07332); test: Competitive binding affinity to FES (unknown origin) at 10 uM in presence of ATP relative to control; summary of the method: as §1
[3] = biological target: Receptor tyrosine-protein kinase erbB-2 (Homo sapiens) (UniProt P04626); test: Competitive binding affinity to ERBB2 (unknown origin) at 10 uM in presence of ATP relative to control; summary of the method: as §1
[4] = biological target: T1, Myotonin-protein kinase (Homo sapiens) (UniProt Q09013); test: Competitive binding affinity to DMPK (unknown origin) at 10 uM in presence of ATP relative to control
T1 sequence (whole entry): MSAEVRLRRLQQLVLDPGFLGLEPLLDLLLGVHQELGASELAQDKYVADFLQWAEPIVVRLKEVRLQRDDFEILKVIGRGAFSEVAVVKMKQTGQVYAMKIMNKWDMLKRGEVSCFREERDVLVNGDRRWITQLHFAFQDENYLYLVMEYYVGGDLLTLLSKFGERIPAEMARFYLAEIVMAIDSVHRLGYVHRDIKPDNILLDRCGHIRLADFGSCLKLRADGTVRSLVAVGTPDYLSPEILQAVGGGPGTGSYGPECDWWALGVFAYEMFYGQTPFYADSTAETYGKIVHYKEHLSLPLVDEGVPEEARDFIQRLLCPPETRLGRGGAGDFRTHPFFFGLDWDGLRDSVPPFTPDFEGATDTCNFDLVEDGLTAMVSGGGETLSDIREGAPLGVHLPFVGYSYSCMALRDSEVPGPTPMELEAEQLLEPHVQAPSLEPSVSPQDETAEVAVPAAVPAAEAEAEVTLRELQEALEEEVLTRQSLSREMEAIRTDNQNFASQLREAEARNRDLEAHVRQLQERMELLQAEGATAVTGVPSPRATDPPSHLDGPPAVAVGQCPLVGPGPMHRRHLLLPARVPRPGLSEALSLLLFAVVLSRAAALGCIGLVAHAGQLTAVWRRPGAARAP

[5] = biological target: Dual specificity protein kinase CLK1 (Homo sapiens) (UniProt P49759); test: Competitive binding affinity to CLK1 (unknown origin) at 10 uM in presence of ATP relative to control
Sequence of Dual specificity protein kinase CLK1 (Homo sapiens) (P49759 whole entry, looked up): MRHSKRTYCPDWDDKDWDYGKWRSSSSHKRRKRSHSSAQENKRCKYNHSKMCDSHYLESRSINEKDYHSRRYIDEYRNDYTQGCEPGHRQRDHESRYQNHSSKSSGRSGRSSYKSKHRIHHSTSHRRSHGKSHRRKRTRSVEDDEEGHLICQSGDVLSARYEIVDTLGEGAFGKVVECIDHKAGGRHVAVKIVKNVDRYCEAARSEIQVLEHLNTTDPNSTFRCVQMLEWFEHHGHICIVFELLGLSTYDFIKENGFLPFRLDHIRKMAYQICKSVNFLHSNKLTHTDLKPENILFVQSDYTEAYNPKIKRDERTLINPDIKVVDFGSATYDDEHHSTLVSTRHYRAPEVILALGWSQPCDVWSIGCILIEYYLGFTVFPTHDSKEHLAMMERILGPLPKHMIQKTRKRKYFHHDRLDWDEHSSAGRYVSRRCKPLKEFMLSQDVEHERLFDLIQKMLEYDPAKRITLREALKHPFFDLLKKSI

[6] = biological target: Calcium/calmodulin-dependent protein kinase type II subunit alpha (Homo sapiens) (UniProt Q9UQM7); test: Competitive binding affinity to CAMK2A (unknown origin) at 10 uM in presence of ATP relative to control
Sequence of Calcium/calmodulin-dependent protein kinase type II subunit alpha (Homo sapiens) (Q9UQM7 whole entry): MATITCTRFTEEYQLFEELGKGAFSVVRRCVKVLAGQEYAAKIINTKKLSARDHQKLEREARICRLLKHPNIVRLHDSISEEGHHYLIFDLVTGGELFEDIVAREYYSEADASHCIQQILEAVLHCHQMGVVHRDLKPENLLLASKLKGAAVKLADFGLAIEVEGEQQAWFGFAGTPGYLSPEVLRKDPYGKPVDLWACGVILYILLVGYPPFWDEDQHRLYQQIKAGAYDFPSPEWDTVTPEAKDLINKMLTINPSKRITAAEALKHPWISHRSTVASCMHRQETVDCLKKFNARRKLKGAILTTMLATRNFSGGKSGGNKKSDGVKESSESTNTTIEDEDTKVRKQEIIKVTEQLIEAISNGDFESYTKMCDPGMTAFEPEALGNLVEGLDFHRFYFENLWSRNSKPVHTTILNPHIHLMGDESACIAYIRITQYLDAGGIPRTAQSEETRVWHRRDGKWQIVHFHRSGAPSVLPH

[7] = tested on: Serine/threonine-protein kinase B-raf (Homo sapiens), P15056 [V600E]; test: Competitive binding affinity to BRAF V600E mutant (unknown origin) at 10 uM in presence of ATP relative to control
Sequence of Serine/threonine-protein kinase B-raf (Homo sapiens), P15056 [V600E] (P15056 whole entry V600E): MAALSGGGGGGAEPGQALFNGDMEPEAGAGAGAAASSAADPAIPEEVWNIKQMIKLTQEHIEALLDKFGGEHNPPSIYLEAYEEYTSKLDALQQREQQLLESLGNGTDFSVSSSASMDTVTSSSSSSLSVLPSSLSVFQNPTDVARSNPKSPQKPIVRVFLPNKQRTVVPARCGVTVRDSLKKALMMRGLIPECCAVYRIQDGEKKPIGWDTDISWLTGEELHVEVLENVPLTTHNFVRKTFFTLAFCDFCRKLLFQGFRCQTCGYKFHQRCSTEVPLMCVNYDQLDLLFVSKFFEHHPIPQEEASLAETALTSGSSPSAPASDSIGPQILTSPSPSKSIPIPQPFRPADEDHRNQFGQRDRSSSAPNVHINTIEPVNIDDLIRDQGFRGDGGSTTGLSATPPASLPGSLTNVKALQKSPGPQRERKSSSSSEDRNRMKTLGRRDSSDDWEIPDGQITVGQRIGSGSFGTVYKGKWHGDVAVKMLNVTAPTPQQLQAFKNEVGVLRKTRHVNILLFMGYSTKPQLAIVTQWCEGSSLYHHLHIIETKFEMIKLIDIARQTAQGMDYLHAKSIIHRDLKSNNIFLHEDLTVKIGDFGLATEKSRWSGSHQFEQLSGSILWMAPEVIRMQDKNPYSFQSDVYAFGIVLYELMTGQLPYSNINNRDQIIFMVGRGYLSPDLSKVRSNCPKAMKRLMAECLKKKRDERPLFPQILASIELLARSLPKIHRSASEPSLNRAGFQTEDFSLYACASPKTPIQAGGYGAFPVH

[8] = biological target: T2, Aurora kinase C (Homo sapiens) (UniProt Q9UQB9); test: Competitive binding affinity to AURKC (unknown origin) at 10 uM in presence of ATP relative to control
T2 sequence (whole entry): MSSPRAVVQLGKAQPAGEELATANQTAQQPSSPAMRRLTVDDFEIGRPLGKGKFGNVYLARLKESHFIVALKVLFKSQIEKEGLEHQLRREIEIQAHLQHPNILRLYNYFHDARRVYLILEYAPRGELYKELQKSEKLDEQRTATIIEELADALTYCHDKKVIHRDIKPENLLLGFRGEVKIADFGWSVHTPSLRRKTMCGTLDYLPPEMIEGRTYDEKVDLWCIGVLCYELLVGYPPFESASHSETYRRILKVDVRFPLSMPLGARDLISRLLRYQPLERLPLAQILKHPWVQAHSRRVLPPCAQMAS

[9] = biological target: AP2-associated protein kinase 1 (Homo sapiens) (UniProt Q2M2I8); test: Competitive binding affinity to AAK1 (unknown origin) at 10 uM in presence of ATP relative to control
Summary of the method: (§2)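 In vitro ATP-site competition binding assay across a diverse panel of 128 kinases, with each compound tested at a single concentration. Kinase binding is expressed relative to control.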

[10] = biological target: Tyrosine-protein kinase SYK (Homo sapiens) (UniProt P43405); test: Competitive binding affinity to SYK (unknown origin) at 10 uM in presence of ATP relative to control
Summary of the method: (§3)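 In vitro ATP-site competition binding assay across a diverse panel of 128 kinases, with compound tested at a single concentration. Kinase selectivity scores (S15) were calculated from the panel profiles.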

[11] = biological target: Receptor-interacting serine/threonine-protein kinase 2 (Homo sapiens) (UniProt O43353); test: Competitive binding affinity to RIPK2 (unknown origin) at 10 uM in presence of ATP relative to control; summary of the method: as §3
Sequence of Receptor-interacting serine/threonine-protein kinase 2 (Homo sapiens) (O43353 whole entry): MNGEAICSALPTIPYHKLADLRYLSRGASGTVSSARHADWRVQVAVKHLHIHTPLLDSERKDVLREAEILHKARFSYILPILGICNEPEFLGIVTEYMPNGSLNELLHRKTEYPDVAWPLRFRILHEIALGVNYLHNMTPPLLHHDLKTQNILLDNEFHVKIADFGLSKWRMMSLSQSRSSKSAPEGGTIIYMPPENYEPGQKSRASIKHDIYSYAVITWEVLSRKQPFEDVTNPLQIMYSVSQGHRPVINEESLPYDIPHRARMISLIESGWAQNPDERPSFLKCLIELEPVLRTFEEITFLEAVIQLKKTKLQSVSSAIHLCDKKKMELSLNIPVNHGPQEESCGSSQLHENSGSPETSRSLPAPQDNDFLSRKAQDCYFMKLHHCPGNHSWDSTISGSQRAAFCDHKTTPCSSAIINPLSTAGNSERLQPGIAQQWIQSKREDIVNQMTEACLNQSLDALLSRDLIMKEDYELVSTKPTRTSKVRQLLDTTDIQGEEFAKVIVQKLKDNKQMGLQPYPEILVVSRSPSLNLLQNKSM

[12] = biological target: Focal adhesion kinase 1 (Homo sapiens) (UniProt Q05397); test: Competitive binding affinity to PTK2 (unknown origin) at 10 uM in presence of ATP relative to control; summary of the method: as §3
Sequence of Focal adhesion kinase 1 (Homo sapiens) (Q05397 2-1052 limits assumed): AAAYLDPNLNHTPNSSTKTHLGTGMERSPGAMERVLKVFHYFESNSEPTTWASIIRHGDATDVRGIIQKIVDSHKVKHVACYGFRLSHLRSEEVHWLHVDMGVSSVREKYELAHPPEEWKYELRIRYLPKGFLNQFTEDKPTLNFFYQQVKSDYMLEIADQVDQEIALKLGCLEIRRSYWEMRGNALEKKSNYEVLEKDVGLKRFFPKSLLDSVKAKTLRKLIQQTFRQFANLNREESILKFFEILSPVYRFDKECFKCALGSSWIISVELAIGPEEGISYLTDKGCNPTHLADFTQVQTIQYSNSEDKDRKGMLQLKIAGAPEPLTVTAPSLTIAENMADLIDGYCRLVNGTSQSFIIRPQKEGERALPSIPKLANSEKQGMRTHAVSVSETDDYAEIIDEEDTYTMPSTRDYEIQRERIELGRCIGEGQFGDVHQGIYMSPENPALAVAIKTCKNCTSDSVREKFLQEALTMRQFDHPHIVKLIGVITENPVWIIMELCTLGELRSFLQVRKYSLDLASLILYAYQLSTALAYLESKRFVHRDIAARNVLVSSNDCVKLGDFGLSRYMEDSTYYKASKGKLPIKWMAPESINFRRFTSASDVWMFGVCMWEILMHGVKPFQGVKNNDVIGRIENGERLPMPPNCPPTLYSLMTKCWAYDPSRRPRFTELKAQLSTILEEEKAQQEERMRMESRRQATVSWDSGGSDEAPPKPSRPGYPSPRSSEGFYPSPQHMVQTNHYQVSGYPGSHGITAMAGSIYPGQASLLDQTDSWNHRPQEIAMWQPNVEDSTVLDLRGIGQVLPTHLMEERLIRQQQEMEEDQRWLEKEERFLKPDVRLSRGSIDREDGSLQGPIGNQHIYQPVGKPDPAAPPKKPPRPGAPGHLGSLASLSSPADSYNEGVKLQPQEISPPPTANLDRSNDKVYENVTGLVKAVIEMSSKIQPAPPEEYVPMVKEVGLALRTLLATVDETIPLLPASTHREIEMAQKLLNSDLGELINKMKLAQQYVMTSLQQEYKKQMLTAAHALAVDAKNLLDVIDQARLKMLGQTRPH

[13] = biological target: T3, Membrane-associated tyrosine- and threonine-specific cdc2-inhibitory kinase (Homo sapiens) (UniProt Q99640); test: Competitive binding affinity to PKMYT1 (unknown origin) at 10 uM in presence of ATP relative to control; summary of the method: as §3
T3 sequence (whole entry): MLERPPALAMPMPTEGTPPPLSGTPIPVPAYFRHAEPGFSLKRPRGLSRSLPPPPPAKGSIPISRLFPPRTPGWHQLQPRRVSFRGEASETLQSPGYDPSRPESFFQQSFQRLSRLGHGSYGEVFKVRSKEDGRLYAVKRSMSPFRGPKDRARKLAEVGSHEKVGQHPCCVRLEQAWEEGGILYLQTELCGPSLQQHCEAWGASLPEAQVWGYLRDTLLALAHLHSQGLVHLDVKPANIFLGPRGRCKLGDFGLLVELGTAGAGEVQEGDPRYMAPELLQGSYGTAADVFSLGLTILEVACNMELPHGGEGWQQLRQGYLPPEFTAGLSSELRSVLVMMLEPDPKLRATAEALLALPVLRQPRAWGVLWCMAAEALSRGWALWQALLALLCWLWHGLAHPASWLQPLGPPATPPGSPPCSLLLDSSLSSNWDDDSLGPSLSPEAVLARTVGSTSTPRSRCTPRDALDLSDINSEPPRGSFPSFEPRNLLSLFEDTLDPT

[14] = biological target: Platelet-derived growth factor receptor beta (Homo sapiens, UniProt P09619); test: Competitive binding affinity to PDGFRB (unknown origin) at 10 uM in presence of ATP relative to control; summary of the method: as §2
[15] = biological target: Serine/threonine-protein kinase PAK 6 (Homo sapiens) (UniProt Q9NQU5); test: Competitive binding affinity to PAK6 (unknown origin) at 10 uM in presence of ATP relative to control; summary of the method: as §3
[16] = biological target: Tyrosine-protein kinase HCK (Homo sapiens) (UniProt P08631); test: Competitive binding affinity to HCK (unknown origin) at 10 uM in presence of ATP relative to control; summary of the method: as §1
Sequence of Tyrosine-protein kinase HCK (Homo sapiens) (P08631 2-526 limits assumed): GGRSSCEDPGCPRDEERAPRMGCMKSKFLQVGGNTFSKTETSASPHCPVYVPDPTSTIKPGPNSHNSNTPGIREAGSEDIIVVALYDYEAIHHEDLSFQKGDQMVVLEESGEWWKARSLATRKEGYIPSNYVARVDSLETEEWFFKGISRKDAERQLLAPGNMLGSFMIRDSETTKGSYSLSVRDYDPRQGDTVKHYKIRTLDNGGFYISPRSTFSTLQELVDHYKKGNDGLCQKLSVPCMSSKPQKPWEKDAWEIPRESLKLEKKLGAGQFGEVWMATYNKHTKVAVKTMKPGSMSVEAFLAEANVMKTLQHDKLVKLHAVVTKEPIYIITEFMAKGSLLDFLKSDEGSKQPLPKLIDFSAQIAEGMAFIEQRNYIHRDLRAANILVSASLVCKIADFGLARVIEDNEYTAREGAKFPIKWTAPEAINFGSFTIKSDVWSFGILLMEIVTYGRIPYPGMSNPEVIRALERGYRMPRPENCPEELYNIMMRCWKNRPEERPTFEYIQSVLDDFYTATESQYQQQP

Sequence of Fibroblast growth factor receptor 1 (Homo sapiens) (P11362 22-822 limits assumed): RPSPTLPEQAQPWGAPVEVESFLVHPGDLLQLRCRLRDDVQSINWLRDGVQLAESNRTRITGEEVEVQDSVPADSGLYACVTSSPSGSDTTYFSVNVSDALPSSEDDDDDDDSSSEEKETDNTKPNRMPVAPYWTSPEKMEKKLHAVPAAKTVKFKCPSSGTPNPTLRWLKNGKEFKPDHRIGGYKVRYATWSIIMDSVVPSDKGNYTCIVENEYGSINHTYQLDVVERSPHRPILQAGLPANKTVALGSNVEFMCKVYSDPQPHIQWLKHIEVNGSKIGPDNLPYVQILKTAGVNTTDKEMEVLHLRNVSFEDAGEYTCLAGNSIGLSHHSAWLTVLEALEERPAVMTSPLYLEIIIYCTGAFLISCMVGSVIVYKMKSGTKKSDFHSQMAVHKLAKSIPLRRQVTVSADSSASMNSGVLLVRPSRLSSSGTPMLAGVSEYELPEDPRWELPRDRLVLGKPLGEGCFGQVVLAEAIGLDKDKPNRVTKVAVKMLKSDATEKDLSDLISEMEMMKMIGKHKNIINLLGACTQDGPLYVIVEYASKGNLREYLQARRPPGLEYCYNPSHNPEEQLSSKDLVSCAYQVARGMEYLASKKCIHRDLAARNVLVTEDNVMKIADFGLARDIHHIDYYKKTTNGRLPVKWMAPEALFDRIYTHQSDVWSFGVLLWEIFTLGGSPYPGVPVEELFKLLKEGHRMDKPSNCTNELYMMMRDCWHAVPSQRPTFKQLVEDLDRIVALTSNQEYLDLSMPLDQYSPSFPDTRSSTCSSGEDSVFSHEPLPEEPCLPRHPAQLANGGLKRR

Row | Structure (SMILES) | inhibition [1] [%] | inhibition [2] [%] | inhibition [3] [%] | inhibition [4] [%] | inhibition [5] [%] | inhibition [6] [%] | inhibition [7] [%] | inhibition [8] [%] | inhibition [9] [%] | inhibition [10] [%] | inhibition [11] [%] | inhibition [12] [%] | inhibition [13] [%] | inhibition [14] [%] | inhibition [15] [%] | inhibition [16] [%]
1 | O[C@H]1CC[C@H](Nc2nccc(-n3nnc4ccccc43)n2)CC1 | < 50 | < 50 | < 50 | < 50 | 95 | 88 | < 50 | < 50 | 98 | < 50 | 66 | < 50 | < 50 | 91 | < 50 | < 50
2 | N[C@H]1CC[C@H](Nc2nccc(-n3nnc4ccccc43)n2)CC1 | < 50 | < 50 | < 50 | < 50 | 100 | 84 | < 50 | 97 | 99 | < 50 | < 50 | < 50 | < 50 | 95 | < 50 | 78
3 | O=C([C@H]1CC[C@H](Nc2nccc(-n3nnc4ccccc43)n2)CC1)N1CCOCC1 | < 50 | < 50 | < 50 | < 50 | 87 | < 50 | < 50 | < 50 | 98 | < 50 | < 50 | < 50 | < 50 | 70 | < 50 | < 50
4 | CS(=O)(=O)CCCOc1cccc2c1ccn2-c1ccnc(N[C@H]2CC[C@H](C(=O)N3CCC(O)CC3)CC2)n1 | – | – | – | – | – | – | – | – | – | – | – | – | – | > 85 | – | –
5 | O[C@H]1CC[C@H](Nc2nccc(-n3ncc4ccccc43)n2)CC1 | < 50 | < 50 | < 50 | < 50 | 93 | 94 | < 50 | < 50 | 95 | < 50 | < 50 | < 50 | < 50 | 90 | < 50 | < 50
6 | O[C@H]1CC[C@H](Nc2nccc(-c3n[nH]c4ccccc34)n2)CC1 | 80 | < 50 | < 50 | 80 | 100 | 94 | < 50 | 96 | 99 | 69 | < 50 | 85 | 89 | 98 | 86 | 66
7 | O[C@H]1CC[C@H](Nc2nccc(-n3ccc4ccccc43)n2)CC1 | < 50 | < 50 | < 50 | < 50 | 91 | 89 | < 50 | < 50 | 70 | < 50 | < 50 | < 50 | < 50 | 67 | < 50 | < 50
